Like-named read-outs stand apart in the source and are kept apart here.
What was measured:
MDA-MB-231 = assay: Cell proliferation assay; format: cell-based, human
Method in brief: (§1)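 Mycoplasma-negative, STR-authenticated cells were seeded at 4000−6000/well and kept overnight at 37 °C, 5% CO2. Graded test compound concentrations or solvent control were added to triplicate wells. Adherent lines were read by SRB (OD 510 nm) and suspension lines by MTT (OD 570 nm). IC50 was obtained by nonlinear regression. Results are means ± SD (n ≥ 2).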

PC-3 = assay: Cell proliferation assay; format: cell-based, human
Method in brief: as §1

[1] = 1 h postinjection; cited from earlier work
H1975 = assay: Cell proliferation assay; format: cell-based; settings: read-out: IC50 H1975; lung carcinoma; mean ± SD (n ≥ 2)
Method in brief: as §1

NUGC-3 = assay: Cell proliferation assay; format: cell-based; settings: read-out: IC50 NUGC-3; gastric carcinoma; mean ± SD (n ≥ 2)
Method in brief: as §1

K562 = assay: Cell proliferation assay; format: cell-based; settings: read-out: IC50 K562; chronic myeloid leukemia; mean ± SD (n ≥ 2)
Method in brief: as §1

KATO III = assay: Cell proliferation assay; format: cell-based; settings: read-out: IC50 KATO III; gastric carcinoma; mean ± SD (n ≥ 2)
Method in brief: as §1

HCT116 = assay: Cell proliferation assay; format: cell-based; settings: read-out: IC50 HCT116; colorectal carcinoma; mean ± SD (n ≥ 2)
Method in brief: as §1

DOHH2 = assay: Cell proliferation assay; format: cell-based; settings: read-out: IC50 DOHH2; diffuse large B cell lymphoma; mean ± SD (n ≥ 2)
Method in brief: as §1

NCI-H460 = assay: Cell proliferation assay; format: cell-based; settings: read-out: IC50 NCI-H460; lung carcinoma; mean ± SD (n ≥ 2)
Method in brief: as §1

MV-4-11 = assay: Cell proliferation assay; format: cell-based; settings: read-out: IC50 MV-4-11; acute myeloid leukemia; mean ± SD (n ≥ 2)
Method in brief: as §1

SUDHL-4 = assay: Cell proliferation assay; format: cell-based; settings: read-out: IC50 SUDHL-4; diffuse large B cell lymphoma; mean ± SD (n ≥ 2)
Method in brief: as §1

A-431 = assay: Cell proliferation assay; format: cell-based; settings: read-out: IC50 A-431; squamous cell carcinoma; mean ± SD (n ≥ 2)
Method in brief: as §1

HPAF-II = assay: Cell proliferation assay; format: cell-based; settings: read-out: IC50 HPAF-II; pancreatic carcinoma; mean ± SD (n ≥ 2)
Method in brief: as §1

[2] = read-out: IC50 MDA-MB-231, breast carcinoma, mean ± SD (n ≥ 2)
[3] = read-out: IC50 PC-3, prostate carcinoma, mean ± SD (n ≥ 2)

IC50 (MDA-MB-231; [2]) [µM]	IC50 (PC-3; [3]) [µM]	Compound	further results
16 ± 0.16	10.9 ± 3.31	3-(1,2-Dicarba-closo-dodecarboranyl)-7-methoxy-2H-chromene [Compound 1j]	–
35.3 ± 4.78	35.5 ± 0.98	3-(1,2-Dicarba-closo-dodecarboranyl)-7-methoxychromane [Compound 1k]	–
75.2 ± 20.8	66.6 ± 8.79	3-(1,2-Dicarba-closo-dodecarboranyl)-4H-chromen-4-one [Compound 1a]	–
14.6 ± 1.58	13.5 ± 1.02	3-(1,2-Dicarba-closo-dodecarboranyl)-7-methoxychroman-4-ol [Compound 1h]	–
5.34 ± 1.03	5.14 ± 2.93	3-(1,2-Dicarba-closo-dodecarboranyl)-5,7-dihydroxy-4H-chromen-4-one [Compound 1g]	IC50 (H1975): 5.13 ± 1.08 µM; IC50 (NUGC-3): 4.79 ± 0.44 µM; IC50 (K562): 7 ± 0.27 µM; IC50 (KATO III): 5.02 ± 0.38 µM; IC50 (HCT116): 4.21 ± 0.11 µM; IC50 (DOHH2): 5.23 ± 0.62 µM; IC50 (NCI-H460): 5.93 ± 2.15 µM; IC50 (MV-4-11): 5.65 ± 0.02 µM; IC50 (SUDHL-4): 6.16 ± 0.34 µM; IC50 (A-431): 4.84 ± 1.07 µM; IC50 (HPAF-II): 4.14 ± 0.93 µM

Second part, the compound before the results:

Compound	IC50 (MDA-MB-231; [2]) [µM]	IC50 (PC-3; [3]) [µM]	further results
O=c1c(-c2ccc(O)cc2)coc2cc(O)cc(O)c12 [genistein, reference compound]	–	–	IC50 (MDA-MB-231; Homo sapiens, MDA-MB-231, read-out: IC50 MDA-MB-231): 36.9 ± 2.81 µM; IC50 (PC-3; Homo sapiens, PC-3, read-out: IC50 PC-3): 29.5 ± 8.74 µM
3-(1,2-Dicarba-closo-dodecarboranyl)chromane-4,7-diol [Compound 1l]	17.9 ± 6.09	16.6 ± 1.89	–
O=C([O-])CN(CCN(CC(=O)[O-])Cc1cc(CCC(=O)NCCCCCC(=O)NCCCC[C@H](NC(=O)N[C@@H](CCC(=O)O)C(=O)O)C(=O)O)ccc1[O-])Cc1cc(CCC(=O)O)ccc1[O-].[68Ga+3].[OH3+] [^68Ga-PSMA11]	–	–	brain uptake [1]: 0.013 ± 0.004 % ID/g
3-(1,2-Dicarba-closo-dodecarboranyl)-7-methoxychroman-4-one [Compound 1i]	25.4 ± 7.3	38 ± 2.79	–
